Assays:
Rattus norvegicus [1] = species: Rattus norvegicus; assay: The compound was tested for enhancement of electrically induced release of [3H]GABA from rat cortical slices.; type: functional
Method in brief: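 Rat cerebral cortex slices were electrically stimulated at 2 Hz, and the increase in GABA release was measured in quadruplicate. EC150, the concentration giving a 50% increase in GABA release, came from computer-aided curve fitting. Where no EC150 was given, the value is the percent increase at 10^-4 M or 10^-5 M.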

[2] = biological target: Gamma-aminobutyric acid type B receptor subunit 1 (Rattus norvegicus, UniProt Q9Z0U4); assay: Inhibition of binding of [3H]CGP-27492 to gamma-aminobutyric acid type B receptor of rat cortex.
Rattus norvegicus [3] = species: Rattus norvegicus; assay: Enhanced electrically induced release of [3H]GABA from rat cortical slices; agonist; type: functional; settings: filed as agonist
Method in brief: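 Electrically stimulated rat cerebral cortex slices at 2 Hz; [3H]GABA release measured. EC150 is the concentration giving a 50% increase in GABA release, obtained by computer-aided curve fitting. Run in quadruplicate; no standard deviations computed because curve slopes varied. Some entries are instead percent increase at a single concentration of 10^-4 or 10^-5 M.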

[4] = biological target: Histamine H1 receptor (Homo sapiens) (UniProt P35367); assay: Inhibition of [3H]doxepine binding to histamine-1 receptor of central nervous system.; settings: concentration not given here
[5] = biological target: Glutamate receptor ionotropic kainate (Homo sapiens) (UniProt P39086+Q16478+Q16099+Q13002+Q13003); assay: Inhibition of [3H]kainate binding to Ionotropic glutamate receptor kainate of central nervous system; type: protein-complex assay; settings: concentration not given here
[6] = Inhibition of [3H]DCKA binding to N-methyl-D-aspartate glutamate receptor 1 of central nervous system; settings: concentration not given here
[7] = biological target: Glutamate receptor ionotropic AMPA (Homo sapiens) (UniProt P48058+P42263+P42262+P42261); assay: Inhibition of [3H]-AMPA binding to Quisqualate receptor of central nervous system; type: protein-complex assay; settings: concentration not given here
[8] = Inhibition of [3H]5-HT binding to 5-hydroxytryptamine 1 receptor of central nervous system; settings: concentration not given here
[9] = biological target: Histamine H2 receptor (Homo sapiens) (UniProt P25021); assay: Inhibition of [3H]tiotidine binding to histamine 2 receptor of central nervous system; settings: concentration not given here
Chain of Histamine H2 receptor (Homo sapiens) (P25021 whole entry): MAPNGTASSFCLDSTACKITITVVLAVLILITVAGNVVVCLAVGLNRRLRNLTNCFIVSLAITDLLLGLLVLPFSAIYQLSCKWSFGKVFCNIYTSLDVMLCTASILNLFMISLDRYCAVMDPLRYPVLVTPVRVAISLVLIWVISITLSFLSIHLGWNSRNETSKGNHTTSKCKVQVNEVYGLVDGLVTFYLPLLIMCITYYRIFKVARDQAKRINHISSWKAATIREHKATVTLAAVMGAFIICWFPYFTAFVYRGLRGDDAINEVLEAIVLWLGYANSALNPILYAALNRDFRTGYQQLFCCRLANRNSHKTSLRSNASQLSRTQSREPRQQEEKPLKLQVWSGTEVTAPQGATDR

Chain of Gamma-aminobutyric acid type B receptor subunit 1 (Q9Z0U4 whole entry): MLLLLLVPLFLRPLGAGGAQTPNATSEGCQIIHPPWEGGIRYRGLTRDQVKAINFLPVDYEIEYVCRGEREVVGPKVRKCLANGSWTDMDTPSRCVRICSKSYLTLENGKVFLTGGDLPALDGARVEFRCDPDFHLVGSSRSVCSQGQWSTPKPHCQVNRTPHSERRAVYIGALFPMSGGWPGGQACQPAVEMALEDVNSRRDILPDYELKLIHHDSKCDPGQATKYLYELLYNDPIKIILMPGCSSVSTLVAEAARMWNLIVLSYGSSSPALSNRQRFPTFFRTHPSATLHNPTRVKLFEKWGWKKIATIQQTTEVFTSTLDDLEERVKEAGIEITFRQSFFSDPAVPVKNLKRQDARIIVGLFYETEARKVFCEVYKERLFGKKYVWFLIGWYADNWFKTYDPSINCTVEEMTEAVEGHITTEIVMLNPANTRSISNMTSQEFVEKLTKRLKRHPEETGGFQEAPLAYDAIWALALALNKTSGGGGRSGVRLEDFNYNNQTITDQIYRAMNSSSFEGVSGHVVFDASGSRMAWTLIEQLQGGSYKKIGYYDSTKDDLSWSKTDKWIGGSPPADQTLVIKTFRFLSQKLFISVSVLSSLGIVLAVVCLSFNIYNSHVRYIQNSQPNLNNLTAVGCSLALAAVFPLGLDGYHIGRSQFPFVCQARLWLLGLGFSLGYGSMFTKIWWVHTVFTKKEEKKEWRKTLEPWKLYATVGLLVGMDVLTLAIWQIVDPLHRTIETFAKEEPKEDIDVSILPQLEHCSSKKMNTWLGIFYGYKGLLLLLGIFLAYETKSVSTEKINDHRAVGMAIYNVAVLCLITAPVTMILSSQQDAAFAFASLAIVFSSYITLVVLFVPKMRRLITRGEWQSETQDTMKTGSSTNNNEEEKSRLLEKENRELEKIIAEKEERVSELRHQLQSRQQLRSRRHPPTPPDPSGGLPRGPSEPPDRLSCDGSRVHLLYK
Chain of Histamine H1 receptor (Homo sapiens) (P35367 whole entry): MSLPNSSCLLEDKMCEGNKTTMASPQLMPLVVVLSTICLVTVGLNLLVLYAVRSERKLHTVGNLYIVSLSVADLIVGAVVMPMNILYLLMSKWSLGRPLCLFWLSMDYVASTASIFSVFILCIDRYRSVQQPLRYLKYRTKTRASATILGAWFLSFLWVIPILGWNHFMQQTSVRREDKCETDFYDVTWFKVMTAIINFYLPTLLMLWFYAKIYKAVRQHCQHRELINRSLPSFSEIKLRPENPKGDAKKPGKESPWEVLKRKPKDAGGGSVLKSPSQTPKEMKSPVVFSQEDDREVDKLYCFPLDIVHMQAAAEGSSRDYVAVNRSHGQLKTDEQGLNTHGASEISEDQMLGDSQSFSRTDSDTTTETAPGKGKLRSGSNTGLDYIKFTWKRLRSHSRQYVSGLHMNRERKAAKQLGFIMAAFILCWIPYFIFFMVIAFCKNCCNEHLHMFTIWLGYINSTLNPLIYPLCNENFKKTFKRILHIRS

Structure (SMILES)	EC150 (Rattus norvegicus [1])	IC50 [2]	also measured
CP(=O)(O)CC(CN)c1ccc(Cl)cc1 (stereo not drawn)	28 µM	9 µM	–
CCCCP(=O)(O)C(C)CCN (stereo not drawn)	8 µM	341 µM	–
CP(=O)(O)CC(O)(CN)c1ccc(Cl)cc1 (stereo not drawn)	30 µM	6 µM	–
NCC(=O)CP(=O)(O)CC1CCCCC1	5 µM	50 µM	–
CCOC(OCC)P(=O)(O)CC(CN)c1ccc(Cl)cc1 (stereo not drawn)	11 µM	21 µM	–
CCOC(OCC)P(=O)(O)C[C@@H](O)CN	11 µM	12 µM	–
NCCCP(=O)(O)CCCN	–	29 µM	–
CCCCP(=O)(O)CC(C)(O)CN (stereo not drawn)	–	45 µM	–
CCCCP(=O)(O)C(O)CCN (stereo not drawn)	–	37 µM	–
CC(=O)CCP(=O)(O)CCCN	4 µM	1 µM	–
NCCCP(=O)(O)C1CCCO1 (stereo not drawn)	89 µM	34 µM	–
NCCCP(=O)(O)C(O)c1ccccc1 (stereo not drawn)	10 µM	8 µM	–
CCOC(OCC)P(=O)(O)CCCN	30 µM	27 µM	–
CCCCOC(OCCCC)P(=O)(O)CCCN	300 µM	20 µM	–
CCCCCCP(=O)(O)CCCN	14 µM	20 µM	–
NC[C@@H](O)CP(=O)(O)Cc1ccccc1	11 µM	32 µM	–
NCCCP(=O)(O)CCc1ccccc1	60 µM	10 µM	–
CCCCP(=O)(O)CC(O)(CN)c1ccc(Cl)cc1 (stereo not drawn)	45 µM	7 µM	–
NCCCP(=O)(O)C1CCCCO1 (stereo not drawn)	144 µM	39 µM	–
CCP(=O)(O)CCCN	118 µM	2 µM	–
NCCCP(=O)(O)Cc1ccc(F)cc1	10 µM	52 µM	–
NCCCP(=O)(O)Cc1ccccn1	30 µM	6 µM	–
CC(C)OC(OC(C)C)P(=O)(O)CCCN	47 µM	18 µM	–
CCCC(O)P(=O)(O)CCCN (stereo not drawn)	44 µM	18 µM	–
NCCC[PH](=O)O	–	0.005 µM	EC150 (Rattus norvegicus [3]): Agonist

Structure (SMILES)	EC150 (Rattus norvegicus [1])	IC50 [2]	also measured
CP(=O)(O)CCCN	–	–	EC150 (Rattus norvegicus [3]): Agonist
NC[C@H](O)CP(=O)(O)CC1CCCCC1	2 µM	5 µM	–
NCCCP(=O)(O)CCC1CCCCO1 (stereo not drawn)	30 µM	2 µM	–
CCCCP(=O)(O)CC(O)CN (stereo not drawn)	8 µM	29 µM	–
NCCCP(=O)(O)CC1CCCCO1 (stereo not drawn)	12 µM	32 µM	–
NCCCP(=O)(O)CC1CC1	53 µM	37 µM	–
CCOC(OCC)P(=O)(O)CC(O)CN (stereo not drawn)	9 µM	16 µM	–
CCCC(F)(F)P(=O)(O)CCCN	115 µM	22 µM	–
NCCCP(=O)(O)CN	2 µM	50 µM	–
NCC(O)CP(=O)(O)Cc1ccccc1 (stereo not drawn)	4 µM	8 µM	–
NC[C@@H](O)CP(=O)(O)CC1CCCCC1	4 µM	6 µM	–
NCC(=O)CP(=O)(O)CC1CC1	3 µM	14 µM	–
NCCCP(=O)(O)CC1CCCCC1	3 µM	4 µM	–
NC[C@H](O)CP(=O)(O)Cc1ccccc1	5 µM	5 µM	–
NCCCP(=O)(O)CCC1CCCCC1	13 µM	2 µM	–
NCC(O)CP(=O)(O)CC1CCCCC1 (stereo not drawn)	8 µM	5 µM	–
CC(C)CP(=O)(O)CCCN	98 µM	14 µM	–
CC(C)(C)P(=O)(O)CCCN	–	73 µM	–
NCCCP(=O)(O)CC(O)CNC(=O)c1ccccc1C(N)=O (stereo not drawn)	9 µM	2 µM	–
CCCCP(=O)(O)CC(=O)CN	6 µM	–	–
CCCOC(OCCC)P(=O)(O)CCCN	60 µM	28 µM	–
CCCCP(=O)(O)CCCN [SGS-742]	38 µM	–	inhibition [4]: 7%; inhibition [5]: 8%; inhibition [6]: 16%; inhibition [7]: 7%; inhibition [8]: 2%; inhibition [9]: 6%
NCCCP(=O)(O)c1ccccc1	–	126 µM	–
NCCCP(=O)(O)Cc1ccccc1	5 µM	10 µM	–
CCCP(=O)(O)CCCN	30 µM	16 µM	–
